Experimental data as given in ChEMBL document CHEMBL4028851, “Discovery of Potent Small-Molecule Inhibitors of Ubiquitin-Conjugating Enzyme UbcH5c from α-Santonin Derivatives” (J Med Chem, 2017).
pKd: −log10 of the molar value. The source made the active and inactive calls. The rule behind the calls is not given here.

Assays:
[1] = biological target: T1, Ubiquitin-conjugating enzyme E2 D3 (Homo sapiens, UniProt P61077); experiment: Binding affinity to human recombinant UbcH5c by SPR analysis
[2] = biological target: Ubiquitin-conjugating enzyme E2 D3 (Mus musculus) (UniProt P61079); experiment: Inhibition of UbcH5c in mouse b.End3 cells assessed as decrease in TNF-alpha-mediated IkB-alpha phosphorylation at 10 uM preincubated for 2 hrs followed by TNF-alpha stimulation for 20 mins by Western blot analysis; assay type: cell-based
Ubiquitin-conjugating enzyme E2 D3 (Mus musculus), sequence (P61079 whole entry, looked up): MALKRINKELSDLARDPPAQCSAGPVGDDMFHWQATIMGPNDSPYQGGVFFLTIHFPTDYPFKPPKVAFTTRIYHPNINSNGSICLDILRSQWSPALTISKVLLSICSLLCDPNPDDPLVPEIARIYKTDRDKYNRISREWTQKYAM
In short: (§1)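 bEnd.3 cells (DMEM, 10% FBS) were pretreated with compound at 2.5, 5 or 10 µM for 2 h, then stimulated with 20 ng/mL TNF-α (15 min in the methods, 20 min in the legend). Lysates were run on 10% SDS-PAGE and immunoblotted for phospho-IκBα, IκBα, phospho-p65 and p65, with GAPDH as loading control.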

[3] = biological target: Ubiquitin-conjugating enzyme E2 D3 (Mus musculus) (UniProt P61079); experiment: Inhibition of UbcH5c in mouse b.End3 cells assessed as decrease in TNF-alpha-mediated IkB-alpha degradation at 10 uM preincubated for 2 hrs followed by TNF-alpha stimulation for 15 mins by Western blot analysis
in vitro = conditions: human, HEK-293T cells
[4] = biological target: T1, Ubiquitin-conjugating enzyme E2 D3; experiment: Inhibition of UbcH5c (unknown origin) at 1 uM preincubated for 15 mins followed by E1, Ub and ATP addition measured after 40 mins by Western blot analysis
[5] = biological target: Ubiquitin-conjugating enzyme E2 D3 (Mus musculus) (UniProt P61079); experiment: Inhibition of UbcH5c in mouse b.End3 cells assessed as decrease in TNF-alpha-mediated IkB-alpha phosphorylation preincubated for 2 hrs followed by TNF-alpha stimulation for 20 mins by Western blot analysis; assay type: cell-based; in short: as §1
[6] = biological target: Ubiquitin-conjugating enzyme E2 D3 (Mus musculus) (UniProt P61079); experiment: Inhibition of UbcH5c in mouse b.End3 cells assessed as decrease in TNF-alpha-mediated IkB-alpha degradation preincubated for 2 hrs followed by TNF-alpha stimulation for 20 mins by Western blot analysis; assay type: cell-based; in short: as §1
[7] = biological target: Ubiquitin-conjugating enzyme E2 D3 (Mus musculus) (UniProt P61079); experiment: Inhibition of UbcH5c in mouse b.End3 cells assessed as decrease in TNF-alpha-mediated p65 phosphorylation preincubated for 2 hrs followed by TNF-alpha stimulation for 20 mins by Western blot analysis; assay type: cell-based; in short: as §1

T1 sequence (P61077 whole entry, looked up): as the sequence (P61079 whole entry, looked up) above

| SMILES | inhibition [2] | inhibition [3] | cytotoxicity at 5 µM (in vitro) | inhibition [4] | other results |
| --- | --- | --- | --- | --- | --- |
| C=C1C(=O)O[C@@H]2C[C@]3(C)C(=C[C@H]12)[C@@H](C)CC[C@H]3O | Active | Active | – | – | pKd [1]: 5.59 |
| C=C1C(=O)O[C@H]2c3c(C)c(OC(=O)/C=C/c4cccs4)cc(C)c3CC[C@@H]12 | – | – | < 20% | – | – |
| C=C1C(=O)O[C@@H]2C3[C@@H](C)[C@@H](OC(=O)CC)CC[C@]3(C)CC[C@@H]12 (some centres not stated) | – | – | – | inactive | – |
| C=C1C(=O)O[C@@H]2C3=C(C)[C@@H](OC(=O)c4ccccc4)CC3[C@](C)(OC(C)=O)CC[C@@H]12 (some centres not stated) | Active | Active | < 20% | – | inhibition [5]: Dose-dependent effect; inhibition [6]: Dose-dependent effect; inhibition [7]: Dose-dependent effect |
| C=C1C(=O)O[C@H]2c3c(C)c(OC(=O)/C=C/c4ccc(OC(F)(F)F)cc4)cc(C)c3CC[C@@H]12 | – | – | < 20% | – | – |
| C=C1C(=O)O[C@@H]2C3[C@@H](C)[C@@H](OC(=O)C4CCCCC4)CC[C@]3(C)CC[C@@H]12 (some centres not stated) | – | – | – | inactive | – |
| C=C1C(=O)O[C@H]2c3c(C)c(OCc4ccc(OC(F)(F)F)cc4)cc(C)c3CC[C@@H]12 | – | – | < 20% | – | – |
| C=C1C(=O)O[C@@H]2C3[C@@H](C)[C@@H](OC(=O)CCCC)CC[C@]3(C)CC[C@@H]12 (some centres not stated) | – | – | – | inactive | – |
| C=C1C(=O)O[C@@H]2C3[C@@H](C)[C@@H](OC(=O)CCC)CC[C@]3(C)CC[C@@H]12 (some centres not stated) | – | – | – | inactive | – |
| C=C1C(=O)O[C@@H]2C3=C(C)[C@@H](OC(=O)c4ccc(C)cc4)CC3[C@](C)(OC(C)=O)CC[C@@H]12 (some centres not stated) | – | – | < 20% | – | – |
| C=C1C(=O)O[C@H]2c3c(C)c(OC(=O)c4cccnc4)cc(C)c3CC[C@@H]12 | – | – | < 20% | – | – |
| C=C1C(=O)O[C@@H]2C3[C@@H](C)[C@@H](OC(=O)c4ccc(I)cc4)CC[C@]3(C)CC[C@@H]12 (some centres not stated) | Active | Active | < 20% | – | inhibition [5]: Dose-dependent effect; inhibition [6]: Dose-dependent effect; inhibition [7]: Dose-dependent effect |
| C=C1C(=O)O[C@@H]2C3=C(C)[C@@H](OC(=O)/C=C/c4ccc(OCCC)cc4)CC3[C@](C)(OC(C)=O)CC[C@@H]12 (some centres not stated) | – | – | < 20% | – | – |
| C=C1C(=O)O[C@@H]2C3[C@@H](C)[C@@H](OC(=O)c4cccc(I)c4)CC[C@]3(C)CC[C@@H]12 (some centres not stated) | Active | Active | < 20% | – | inhibition [5]: Dose-dependent effect; inhibition [6]: Dose-dependent effect; inhibition [7]: Dose-dependent effect |
| C=C1C(=O)O[C@H]2c3c(C)c(OC(=O)/C=C/c4cccnc4)cc(C)c3CC[C@@H]12 | Active | Active | < 20% | – | inhibition [5]: Dose-dependent effect; inhibition [6]: Dose-dependent effect; inhibition [7]: Dose-dependent effect |
| C=C1C(=O)O[C@H]2c3c(C)c(OCc4ccccc4C(F)(F)F)cc(C)c3CC[C@@H]12 | – | – | < 20% | – | – |
| C=C1C(=O)O[C@@H]2C3[C@@H](C)[C@@H](OC(C)=O)CC[C@]3(C)CC[C@@H]12 (some centres not stated) | – | – | – | inactive | – |
| C=C1C(=O)O[C@@H]2C3=C(C)[C@@H](OC(=O)c4ccc(Cl)cc4)CC3[C@](C)(OC(C)=O)CC[C@@H]12 (some centres not stated) | Active | Active | < 20% | – | inhibition [5]: Dose-dependent effect; inhibition [6]: Dose-dependent effect; inhibition [7]: Dose-dependent effect |
| C=C1C(=O)O[C@@H]2C3[C@@H](C)[C@@H](OC(=O)c4ccco4)CC[C@]3(C)CC[C@@H]12 (some centres not stated) | – | – | < 20% | – | – |
| C=C1C(=O)O[C@@H]2C3[C@@H](C)[C@@H](OC(=O)C4CCCC4)CC[C@]3(C)CC[C@@H]12 (some centres not stated) | – | – | – | inactive | – |
